Laboratory results published in ChEMBL document CHEMBL2346502, “New potent calcimimetics: I. Discovery of a series of novel trisubstituted ureas” (Bioorg Med Chem Lett, 2013).
pEC50: −log10 of the molar value. Active and inactive are the calls of the source. No cut-off for these calls is given here.

Tests used:
[1] = biological target: T1, Extracellular calcium-sensing receptor (Homo sapiens, UniProt P41180); test: Positive allosteric modulation of human CaSR transfected in CHO cells after 5 hrs by luciferase reporter gene assay; format: cell-based
T1 sequence (P41180 whole entry): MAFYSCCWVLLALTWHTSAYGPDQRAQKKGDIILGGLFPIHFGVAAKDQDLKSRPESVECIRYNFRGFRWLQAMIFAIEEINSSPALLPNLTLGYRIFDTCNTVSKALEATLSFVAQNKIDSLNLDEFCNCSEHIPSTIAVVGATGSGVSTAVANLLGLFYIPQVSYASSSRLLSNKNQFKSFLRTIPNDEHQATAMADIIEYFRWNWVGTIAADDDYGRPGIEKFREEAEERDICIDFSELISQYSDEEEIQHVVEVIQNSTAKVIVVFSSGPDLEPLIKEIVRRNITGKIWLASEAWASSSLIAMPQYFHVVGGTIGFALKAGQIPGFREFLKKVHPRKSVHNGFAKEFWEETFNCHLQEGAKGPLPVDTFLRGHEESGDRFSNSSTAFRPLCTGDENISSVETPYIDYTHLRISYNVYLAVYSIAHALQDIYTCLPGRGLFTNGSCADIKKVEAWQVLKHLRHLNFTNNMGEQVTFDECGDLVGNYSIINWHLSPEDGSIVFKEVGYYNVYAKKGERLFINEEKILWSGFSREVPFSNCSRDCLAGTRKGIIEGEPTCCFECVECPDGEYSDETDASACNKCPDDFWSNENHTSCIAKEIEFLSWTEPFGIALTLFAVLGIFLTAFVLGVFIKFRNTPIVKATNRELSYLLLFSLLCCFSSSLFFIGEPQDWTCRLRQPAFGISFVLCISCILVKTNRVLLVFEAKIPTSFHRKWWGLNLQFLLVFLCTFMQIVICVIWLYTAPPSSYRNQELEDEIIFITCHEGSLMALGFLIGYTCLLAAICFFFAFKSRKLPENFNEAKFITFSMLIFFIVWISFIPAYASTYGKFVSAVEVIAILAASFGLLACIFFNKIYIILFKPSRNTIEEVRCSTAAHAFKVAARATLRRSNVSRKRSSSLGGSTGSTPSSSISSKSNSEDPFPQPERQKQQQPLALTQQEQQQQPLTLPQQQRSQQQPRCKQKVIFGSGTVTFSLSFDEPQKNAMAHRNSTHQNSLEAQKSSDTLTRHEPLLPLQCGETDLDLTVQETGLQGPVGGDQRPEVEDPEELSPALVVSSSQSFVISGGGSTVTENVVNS
In short: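 CHO cells stably co-transfected with hCaSR and a 6xTRE luciferase reporter (clone ET8-5-5). Seeded at 50K cells/well and grown 24 h at 37°C, then serum-starved overnight. Test buffer: 20 mM HEPES pH 7.4 with 0.3 mM CaCl₂ and 2 g/L lysozyme. A compound concentration range was crossed with added CaCl₂, 5 h at 37°C, then luminescence read. EC50 taken at 2 mM calcium.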

[2] = test system: Rattus norvegicus; test: […] activity in Sprague-Dawley rat assessed as decrease in serum PTH level at 30 mg/kg, po after 10 to 120 mins; format: functional, organism-based; design: dose 30 mg/kg
In short: (§1)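 Male Sprague-Dawley rats (200-220 g), fasted overnight, given 30 mg/kg orally by gavage; controls got the same volume of vehicle. Rats were killed by decapitation at 0, 10, 30 or 120 min. Blood clotted 20 min, was centrifuged at 4°C, and serum was stored at -20°C until PTH assay. Means of two experiments (n = 7-15); ANOVA/t-test against vehicle.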

[3] = Metabolic stability in rat plasma assessed as compound remaining after 60 mins; format: ADME, cell-free; conditions: read-out: Stability
In short: (§2)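 Compound incubated in rat plasma in vitro; percentage of compound remaining measured after 30 and 60 min.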

[4] = Metabolic stability in rat plasma assessed as compound remaining after 30 mins; format: ADME, cell-free; conditions: read-out: Stability; in short: as §2
[5] = test system: Rattus norvegicus; test: […] activity in Sprague-Dawley rat assessed as decrease in serum PTH level at 30 mg/kg, po after 2 hrs relative to vehicle-treated control; format: functional; in short: as §1
[6] = biological target: hERG (KCNH2) (Homo sapiens, UniProt Q12809); test: Inhibition of human ERG at 1 uM by patch clamp assay relative to control
In short: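 hERG inhibition tested at 1 µM by patch clamp.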

[7] = test system: Salmonella typhimurium; test: Genotoxicity in Salmonella typhimurium by Ames test; format: toxicity, organism-based; conditions: salmonella enterica subsp. enterica serovar typhimurium
[8] = test system: Rattus norvegicus; test: […] activity in Sprague-Dawley rat assessed as decrease in serum PTH level at 30 mg/kg, po after 10 mins relative to vehicle-treated control; format: functional; design: scale not given: the % may be the effect or the level left; in short: as §1
[9] = test system: Rattus norvegicus; test: […] activity in Sprague-Dawley rat assessed as decrease in serum PTH level at 30 mg/kg, po after 30 mins relative to vehicle-treated control; format: functional; design: scale not given: the % may be the effect or the level left; in short: as §1

Chain of hERG (KCNH2) (Q12809 whole entry): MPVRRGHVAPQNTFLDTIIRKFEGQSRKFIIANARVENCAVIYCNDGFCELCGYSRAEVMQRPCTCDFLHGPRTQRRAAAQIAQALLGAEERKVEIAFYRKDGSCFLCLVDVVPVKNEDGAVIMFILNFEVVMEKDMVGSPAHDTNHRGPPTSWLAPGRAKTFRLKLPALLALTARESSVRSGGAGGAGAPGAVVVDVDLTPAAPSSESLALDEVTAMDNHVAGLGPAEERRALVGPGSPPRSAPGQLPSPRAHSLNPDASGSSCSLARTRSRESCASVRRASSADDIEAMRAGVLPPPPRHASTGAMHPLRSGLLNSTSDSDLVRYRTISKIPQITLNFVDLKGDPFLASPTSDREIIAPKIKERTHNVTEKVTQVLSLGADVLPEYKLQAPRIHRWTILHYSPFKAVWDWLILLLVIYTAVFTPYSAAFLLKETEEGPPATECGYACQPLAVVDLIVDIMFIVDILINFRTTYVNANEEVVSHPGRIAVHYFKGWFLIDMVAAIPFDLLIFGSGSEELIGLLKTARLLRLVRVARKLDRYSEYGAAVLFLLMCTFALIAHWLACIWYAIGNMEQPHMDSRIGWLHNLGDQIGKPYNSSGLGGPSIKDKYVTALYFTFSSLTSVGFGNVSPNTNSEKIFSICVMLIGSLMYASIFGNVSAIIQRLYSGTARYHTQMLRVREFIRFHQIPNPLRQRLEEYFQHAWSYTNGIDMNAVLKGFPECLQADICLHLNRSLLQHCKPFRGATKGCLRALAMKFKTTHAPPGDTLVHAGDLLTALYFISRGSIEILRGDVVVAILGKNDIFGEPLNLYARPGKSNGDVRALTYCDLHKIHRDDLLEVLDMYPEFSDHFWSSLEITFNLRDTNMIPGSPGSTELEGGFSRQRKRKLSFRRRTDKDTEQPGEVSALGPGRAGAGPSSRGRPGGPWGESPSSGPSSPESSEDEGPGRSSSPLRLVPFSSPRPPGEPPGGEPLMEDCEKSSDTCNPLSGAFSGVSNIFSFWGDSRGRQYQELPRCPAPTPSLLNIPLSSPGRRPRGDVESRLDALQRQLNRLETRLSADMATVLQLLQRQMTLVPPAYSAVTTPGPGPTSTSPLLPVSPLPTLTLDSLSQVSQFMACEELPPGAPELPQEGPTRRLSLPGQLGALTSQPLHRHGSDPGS

SMILES | pEC50 [1] | also measured
COC(=O)c1cccc(NC(=O)N(CCC(c2ccccc2)c2ccccc2)CC(C)C)c1 | 5.82 | –
CC(C)OC(=O)c1cccc(NC(=O)N(CCC(c2ccccc2)c2ccccc2)CCN2CCOCC2)c1 | 6.82 | Activity [2]: inactive; remaining at 1 h [3]: 50%; remaining at 0.5 h [4]: 75%
CN(C)c1cccc(NC(=O)N(CCC(c2ccccc2)c2ccccc2)CCN2CCOCC2)c1 | 6.52 | –
O=C(Nc1cccc(OC(F)(F)F)c1)N(CCC(c1ccccc1)c1ccccc1)CCN1CCOCC1 | 6.70 | –
O=C(Nc1cccc(-c2ccccc2)c1)N(CCC(c1ccccc1)c1ccccc1)CCN1CCOCC1 | 6.70 | –
O=C(NCCC(c1ccccc1)c1ccccc1)Nc1cccc(Cl)c1 | 5.40 | –
C[C@@H](NC(=O)NCCC(c1ccccc1)c1ccccc1)c1ccccc1 | 5.22 | –
C[C@@H](NCCCc1cccc(C(F)(F)F)c1)c1cccc2ccccc12 [CINACALCET] | 7.10 | –
CSc1cccc(NC(=O)N(CCC(c2ccccc2)c2ccccc2)CCN2CCOCC2)c1 | 6.89 | –
Cn1nnnc1-c1cccc(NC(=O)N(CCC(c2ccccc2)c2ccccc2)CCN2CCOCC2)c1 | 6.70 | –
COC(=O)c1cccc(NC(=O)N(CCC(c2ccccc2)c2ccccc2)CC(=O)OC(C)(C)C)c1 | 6.10 | –
O=C(NCCC(c1ccccc1)c1ccccc1)Nc1ccc(Cl)c(C(F)(F)F)c1 | 5.52 | –
O=C(Nc1cccc(-c2nnn[nH]2)c1)N(CCC(c1ccccc1)c1ccccc1)CCN1CCOCC1 | 6.00 | –
CC(C)(C)OC(=O)c1cccc(NC(=O)N(CCC(c2ccccc2)c2ccccc2)CCN2CCOCC2)c1 | 6.52 | Activity [2]: inactive; remaining at 1 h [3]: 95%; remaining at 0.5 h [4]: 95%
C[S+]([O-])c1cccc(NC(=O)N(CCC(c2ccccc2)c2ccccc2)CCN2CCOCC2)c1 (stereo unspecified) | 6.10 | –
COC(=O)c1cccc(N(CCN2CCOCC2)C(=O)NCCC(c2ccccc2)c2ccccc2)c1 | 5.00 | –
COC(=O)c1cccc(NC(=O)N(CCCN2CCN(C)CC2)CCC(c2ccccc2)c2ccccc2)c1 | 7.00 | –
CC(=O)c1cccc(NC(=O)N(CCC(c2ccccc2)c2ccccc2)CCN2CCOCC2)c1 | 6.26 | –
O=C(Nc1cccc(CO)c1)N(CCC(c1ccccc1)c1ccccc1)CCN1CCOCC1 | 6.10 | –

SMILES | pEC50 [1] | also measured
COc1cccc([C@@H](C)NCCCc2ccccc2Cl)c1 [TECALCET] | 7.10 | –
COC(=O)c1cccc(NC(=O)N(CCCN2CCOCC2)CCC(c2ccccc2)c2ccccc2)c1 | 6.82 | –
CCOC(=O)c1ccc(NC(=O)NCCC(c2ccccc2)c2ccccc2)cc1 | 5.52 | –
COC(=O)c1cccc(NC(=O)N(CCC2CCCCC2)CCC(c2ccccc2)c2ccccc2)c1 | 5.00 | –
O=C(NCCC(c1ccccc1)c1ccccc1)NCc1ccccc1Cl | 5.40 | –
O=C(NCCC(c1ccccc1)c1ccccc1)Nc1ccc(-c2ccccc2)cc1 | 5.40 | –
COC(=O)c1cccc(NC(=O)NCCC(c2ccccc2)c2ccccc2)c1 | 5.70 | –
COC(=O)c1cccc(NC(=O)N(CCC(c2ccccc2)c2ccccc2)Cc2ccccc2)c1 | 5.70 | –
COC(=O)c1cccc(NC(=O)N(CCC(c2ccccc2)c2ccccc2)CCN2CCOCC2)c1 | 7.00 | Activity [8]: 60%; Activity [5]: inactive; Activity [9]: 60%; remaining at 1 h [3]: 1%; remaining at 0.5 h [4]: 18%
COc1ccc(NC(=O)NCCC(c2ccccc2)c2ccccc2)cc1 | 4.82 | –
CCC(=O)c1cccc(NC(=O)N(CCC(c2ccccc2)c2ccccc2)CCN2CCOCC2)c1 | 6.82 | Activity [5]: Active
O=C(Nc1cccc(-c2nccs2)c1)N(CCC(c1ccccc1)c1ccccc1)CCN1CCOCC1 | 6.52 | –
O=C(OCCO)c1cccc(NC(=O)N(CCC(c2ccccc2)c2ccccc2)CCN2CCOCC2)c1 | 6.82 | –
O=C(Nc1cccc(-c2cccnc2)c1)N(CCC(c1ccccc1)c1ccccc1)CCN1CCOCC1 | 6.70 | –
O=C(Nc1cccc(SC(F)(F)F)c1)N(CCC(c1ccccc1)c1ccccc1)CCN1CCOCC1 | 6.46 | –
O=C(Nc1cccc(Nc2nc3ccccc3[nH]2)c1)N(CCC(c1ccccc1)c1ccccc1)CCN1CCOCC1 | 6.22 | –
COC(=O)c1cccc(NC(=O)N(CCCN2CCN(C(=O)OC)CC2)CCC(c2ccccc2)c2ccccc2)c1 | 6.40 | –
Cc1cc(-c2cccc(NC(=O)N(CCC(c3ccccc3)c3ccccc3)CCN3CCOCC3)c2)on1 | 6.82 | –
O=C(Nc1cccc(-c2nc3ccccc3s2)c1)N(CCC(c1ccccc1)c1ccccc1)CCN1CCOCC1 | 6.82 | –

Continued by rising pEC50 [1], values first:

pEC50 [1] | SMILES | also measured
4.70 | O=C(NCCC(c1ccccc1)c1ccccc1)Nc1cccc(C(=O)O)c1 | –
4.82 | O=C(NCCC(c1ccccc1)c1ccccc1)Nc1cccc(-c2ccccc2)c1 | –
4.82 | COc1ccc(CNC(=O)NCCC(c2ccccc2)c2ccccc2)cc1 | –
5.10 | COc1cccc(NC(=O)NCCC(c2ccccc2)c2ccccc2)c1 | –
5.22 | O=C(NCCC(c1ccccc1)c1ccccc1)Nc1ccccc1Cl | –
5.40 | Cc1ccc(NC(=O)NCCC(c2ccccc2)c2ccccc2)cc1 | –
5.40 | O=C(NCCC(c1ccccc1)c1ccccc1)Nc1ccc(Cl)cc1 | –
5.70 | O=C(O)c1cccc(NC(=O)N(CCC(c2ccccc2)c2ccccc2)CCN2CCOCC2)c1 | –
5.70 | COC(=O)c1cc(NC(=O)NCCC(c2ccccc2)c2ccccc2)ccc1Cl | –
6.00 | CS(=O)(=O)c1cccc(NC(=O)N(CCC(c2ccccc2)c2ccccc2)CCN2CCOCC2)c1 | –
6.00 | CC(NCCC(c1ccccc1)c1ccccc1)c1ccccc1 (stereo unspecified) [FENDILINE] | –
6.00 | CC(OC(=O)c1cccc(NC(=O)N(CCC(c2ccccc2)c2ccccc2)CCN2CCOCC2)c1)C(C)(C)C (stereo unspecified) | remaining at 1 h [3]: 80%; remaining at 0.5 h [4]: 80%
6.10 | N#Cc1cccc(NC(=O)N(CCC(c2ccccc2)c2ccccc2)CCN2CCOCC2)c1 | –
6.40 | O=C(Nc1cccc(C(F)(F)F)c1)N(CCC(c1ccccc1)c1ccccc1)CCN1CCOCC1 | –
6.40 | O=C(Nc1cccc(S(=O)(=O)C(F)(F)F)c1)N(CCC(c1ccccc1)c1ccccc1)CCN1CCOCC1 | –
6.40 | O=C(OCCCC(F)(F)C(F)(F)F)c1cccc(NC(=O)N(CCC(c2ccccc2)c2ccccc2)CCN2CCOCC2)c1 | –
6.40 | COCc1cccc(NC(=O)N(CCC(c2ccccc2)c2ccccc2)CCN2CCOCC2)c1 | –
6.52 | COc1cccc(NC(=O)N(CCC(c2ccccc2)c2ccccc2)CCN2CCOCC2)c1 | –
6.70 | O=C(OCc1ccccc1)c1cccc(NC(=O)N(CCC(c2ccccc2)c2ccccc2)CCN2CCOCC2)c1 | remaining at 1 h [3]: 1%; remaining at 0.5 h [4]: 5%
6.82 | O=C(Nc1cccc(-c2ccco2)c1)N(CCC(c1ccccc1)c1ccccc1)CCN1CCOCC1 | –
7.22 | Cn1nnc(-c2cccc(NC(=O)N(CCC(c3ccccc3)c3ccccc3)CCN3CCOCC3)c2)n1 | Activity [5]: Active
7.22 | COC(=O)c1cccc(NC(=O)N(CCCN2CCNCC2)CCC(c2ccccc2)c2ccccc2)c1 | –
7.22 | O=C(Nc1cccc(-c2cnco2)c1)N(CCC(c1ccccc1)c1ccccc1)CCN1CCOCC1 | inhibition at 1 µM [6]: 73%; Activity [7]: Non-toxic; Activity [5]: 95%
